Calls of active or inactive are those of the source. The rule behind the calls is not given here.
How the values were obtained:
Collagenase 3 = Collagenase 3 (Homo sapiens, UniProt P45452); experiment: Inhibition of human recombinant MMP13 using Mca-Lys-Pro-Leu-Gly-Leu-Dpa-Ala-Arg-NH2 substrate by spectrophotometry
Summary of the method: (§1)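 Fluorogenic cleavage kinetics with 0.2–0.5 nM recombinant human MMP in 50 mM Tris/HCl pH 6.8 with 10 mM CaCl2 at 25 °C. […] Fluorescence is monitored. Ki is derived by the Horovitz–Levitski method, as the mean ± SD of three experiments.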

Homo sapiens [1] = species: Homo sapiens; experiment: Selectivity index, ratio of Ki for inhibition of human recombinant MMP7 for Ki for inhibition of human recombinant MMP12
[2] = molecular target: Macrophage metalloelastase (Homo sapiens, UniProt P39900); experiment: Inhibition of human recombinant MMP12 using Mca-Lys-Pro-Leu-Gly-Leu-Dpa-Ala-Arg-NH2 substrate by spectrophotometry; summary of the method: as §1
[3] = molecular target: 72 kDa type IV collagenase (Homo sapiens, UniProt P08253); experiment: Inhibition of human recombinant MMP2 using Mca-Lys-Pro-Leu-Gly-Leu-Dpa-Ala-Arg-NH2 substrate by spectrophotometry; summary of the method: as §1
Matrilysin = molecular target: T1, Matrilysin (Homo sapiens, UniProt P09237); experiment: Inhibition of human recombinant MMP7 using Mca-Lys-Pro-Leu-Gly-Leu-Dpa-Ala-Arg-NH2 substrate by spectrophotometry; summary of the method: as §1
T1 sequence (P09237 whole entry): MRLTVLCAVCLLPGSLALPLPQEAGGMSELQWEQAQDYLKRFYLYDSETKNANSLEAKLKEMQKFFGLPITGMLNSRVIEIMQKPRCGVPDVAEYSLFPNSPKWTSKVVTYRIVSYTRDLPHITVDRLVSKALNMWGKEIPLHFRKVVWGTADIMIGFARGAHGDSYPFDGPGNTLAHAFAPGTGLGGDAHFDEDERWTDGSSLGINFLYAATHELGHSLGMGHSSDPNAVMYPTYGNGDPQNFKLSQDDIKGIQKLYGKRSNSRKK

[4] = molecular target: Matrix metalloproteinase-9 (Homo sapiens, UniProt P14780); experiment: Inhibition of human recombinant MMP9 using Mca-Lys-Pro-Leu-Gly-Leu-Dpa-Ala-Arg-NH2 substrate by spectrophotometry; summary of the method: as §1
Homo sapiens [5] = species: Homo sapiens; experiment: Selectivity index, ratio of Ki for inhibition of human recombinant MMP13 for Ki for inhibition of human recombinant MMP12
[6] = molecular target: Macrophage metalloelastase (Mus musculus) (UniProt P34960); experiment: Inhibition of mouse recombinant MMP12 using Mca-Lys-Pro-Leu-Gly-Leu-Dpa-Ala-Arg-NH2 substrate by spectrophotometry
Homo sapiens [7] = species: Homo sapiens; experiment: Selectivity index, ratio of Ki for inhibition of human recombinant MMP9 for Ki for inhibition of human recombinant MMP12

Sequence of Macrophage metalloelastase (P39900 whole entry): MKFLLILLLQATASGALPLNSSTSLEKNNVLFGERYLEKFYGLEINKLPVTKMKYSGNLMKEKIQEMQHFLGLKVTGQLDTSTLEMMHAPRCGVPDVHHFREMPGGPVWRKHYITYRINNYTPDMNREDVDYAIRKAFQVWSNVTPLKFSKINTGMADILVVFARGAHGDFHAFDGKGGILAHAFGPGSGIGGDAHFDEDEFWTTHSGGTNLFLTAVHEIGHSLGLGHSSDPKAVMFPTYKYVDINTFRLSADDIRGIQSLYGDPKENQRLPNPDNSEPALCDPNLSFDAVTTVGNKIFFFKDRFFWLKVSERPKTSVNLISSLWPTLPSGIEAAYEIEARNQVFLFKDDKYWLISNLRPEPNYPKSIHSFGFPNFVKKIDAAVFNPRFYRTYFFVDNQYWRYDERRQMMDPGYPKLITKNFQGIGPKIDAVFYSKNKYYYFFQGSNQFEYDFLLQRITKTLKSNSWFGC
Sequence of 72 kDa type IV collagenase (P08253 whole entry): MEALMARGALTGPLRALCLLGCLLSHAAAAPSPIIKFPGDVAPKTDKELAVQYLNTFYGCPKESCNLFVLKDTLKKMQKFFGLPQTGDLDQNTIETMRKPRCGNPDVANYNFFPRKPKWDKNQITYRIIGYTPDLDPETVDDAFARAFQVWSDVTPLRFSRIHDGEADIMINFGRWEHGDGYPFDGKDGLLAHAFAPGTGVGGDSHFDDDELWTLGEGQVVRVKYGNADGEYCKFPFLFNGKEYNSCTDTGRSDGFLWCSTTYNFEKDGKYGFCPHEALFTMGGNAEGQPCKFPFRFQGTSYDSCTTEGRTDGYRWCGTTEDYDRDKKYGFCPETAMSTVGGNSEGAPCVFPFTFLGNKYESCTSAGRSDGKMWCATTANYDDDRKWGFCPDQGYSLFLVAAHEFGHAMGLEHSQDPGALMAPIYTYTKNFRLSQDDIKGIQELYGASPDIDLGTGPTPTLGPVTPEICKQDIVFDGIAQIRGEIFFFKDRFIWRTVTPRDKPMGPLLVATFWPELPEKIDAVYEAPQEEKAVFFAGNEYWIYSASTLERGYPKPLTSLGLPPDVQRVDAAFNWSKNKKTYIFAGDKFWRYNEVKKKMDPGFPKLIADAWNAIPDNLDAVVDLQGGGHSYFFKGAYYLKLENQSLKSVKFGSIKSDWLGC
Sequence of Macrophage metalloelastase (Mus musculus) (P34960 110-473 limits assumed): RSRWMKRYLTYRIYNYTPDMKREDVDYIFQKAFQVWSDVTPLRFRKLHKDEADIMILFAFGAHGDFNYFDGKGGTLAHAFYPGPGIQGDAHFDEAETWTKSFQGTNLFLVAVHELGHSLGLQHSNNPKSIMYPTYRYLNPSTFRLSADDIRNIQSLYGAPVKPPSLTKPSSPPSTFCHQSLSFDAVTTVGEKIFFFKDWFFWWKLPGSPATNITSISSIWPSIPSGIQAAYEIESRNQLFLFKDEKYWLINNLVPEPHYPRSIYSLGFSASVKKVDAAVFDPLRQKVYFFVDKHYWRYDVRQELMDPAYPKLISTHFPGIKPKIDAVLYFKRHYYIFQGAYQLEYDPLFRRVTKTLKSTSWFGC
Sequence of Matrix metalloproteinase-9 (P14780 whole entry): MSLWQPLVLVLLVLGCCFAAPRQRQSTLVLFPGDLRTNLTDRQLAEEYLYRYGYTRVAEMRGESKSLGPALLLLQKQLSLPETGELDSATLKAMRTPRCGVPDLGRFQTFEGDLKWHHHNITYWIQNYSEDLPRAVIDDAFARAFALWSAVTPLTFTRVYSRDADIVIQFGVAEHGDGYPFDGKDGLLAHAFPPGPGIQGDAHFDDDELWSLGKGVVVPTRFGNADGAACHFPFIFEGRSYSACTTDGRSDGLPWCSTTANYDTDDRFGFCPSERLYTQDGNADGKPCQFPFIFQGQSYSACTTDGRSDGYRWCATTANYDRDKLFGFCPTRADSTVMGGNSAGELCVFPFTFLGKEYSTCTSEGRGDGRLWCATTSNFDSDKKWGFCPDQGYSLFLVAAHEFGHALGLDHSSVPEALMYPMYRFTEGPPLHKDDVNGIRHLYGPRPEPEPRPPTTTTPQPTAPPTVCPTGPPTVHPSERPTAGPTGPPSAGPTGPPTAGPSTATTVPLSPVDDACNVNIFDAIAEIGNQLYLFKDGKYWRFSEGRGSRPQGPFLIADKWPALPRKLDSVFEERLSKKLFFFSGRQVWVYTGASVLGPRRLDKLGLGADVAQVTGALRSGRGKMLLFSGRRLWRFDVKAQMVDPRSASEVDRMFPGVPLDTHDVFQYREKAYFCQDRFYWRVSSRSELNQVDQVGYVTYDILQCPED

SMILES	Ki (Collagenase 3) [nM]	Ratio Ki (Homo sapiens [1])	Ki [2] [nM]	Ki [3] [nM]	Ki (Matrilysin) [nM]	Ki [4] [nM]	Ratio Ki (Homo sapiens [5])	inhibition (qualitative) [6]	Ratio Ki (Homo sapiens [7])
CC(C)C[C@H]1C(=O)N[C@H](C(=O)N[C@@H](CCC(=O)O)C(=O)O)Cc2ccc(cc2)OCCC[C@@H]1C(=O)NO	89	12	1.2	396	14.6	2110	74	Active	–
CNC(=O)[C@H](CCCNC(=N)N)NC(=O)[C@@H]1Cc2ccc(cc2)OCCC[C@H](C(=O)NO)[C@@H](CC(C)C)C(=O)N1	–	–	–	–	–	–	–	Active	–
CC(C)C[C@H]1C(=O)N[C@H](C(=O)O)Cc2ccc(cc2)OCCC[C@@H]1C(=O)NO	31	–	1.1	300	39	1100	–	Active	–

Second part, the compound after the results:

Ki (Collagenase 3) [nM]	Ratio Ki (Homo sapiens [1])	Ki [2] [nM]	Ki [3] [nM]	Ki (Matrilysin) [nM]	Ki [4] [nM]	Ratio Ki (Homo sapiens [5])	inhibition (qualitative) [6]	Ratio Ki (Homo sapiens [7])	SMILES
> 5000	–	8.9	> 5000	> 5000	155	–	Active	17	CC(C)C[C@H](CC(=O)NO)C(=O)N[C@@H](Cc1ccc(OCCNC(=O)c2ccc(NN)nc2)cc1)C(=O)O
78	–	7.5	222	615	1300	–	Active	–	CC(C)C[C@H](CC(=O)NO)C(=O)N[C@@H](Cc1ccccc1)C(=O)N[C@@H](CCC(=O)O)C(=O)NCCNC(=O)c1ccc(NN)nc1
81	–	11.8	164	323	125	–	Active	–	CC(C)C[C@H](CC(=O)NO)C(=O)N[C@@H](Cc1ccccc1)C(=O)O

From ChEMBL document CHEMBL4699653, “Hydroxamate-Based Selective Macrophage Elastase (MMP-12) Inhibitors and Radiotracers for Molecular Imaging” (J Med Chem, 2020)
